# Measurements from ChEMBL document CHEMBL1130253 (J Med Chem, 1997).
# What was measured:
# [1] = Elimination rate constant of the compound(15 mg/kg) administered intravenously in dog; assay type: ADME, organism-based, Canis lupus familiaris; conditions: in vivo, iv, read-out: T1/2 el (converted)
# Method in brief: (§1)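 Male Sprague-Dawley rats (n = 3), beagle dogs (1M/1F), female cynomolgus monkeys and marmosets (1M/1F). Dosed 12.5–25 mg/kg iv or 25–50 mg/kg oral in 5% dextrose, or propylene glycol:water 50:50 for marmosets. Fasted groups fasted overnight. Venous blood sampled predose to 48 h. Plasma stored at -20 °C, extracted and assayed by HPLC-UV. Mean (SD) reported for rats.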
# [2] = Elimination rate constant of the compound(25 mg/kg) administered orally in marmoset; assay type: ADME, organism-based; conditions: callithrix, in vivo, po, read-out: T1/2 el (converted); method in brief: as §1
# [3] = The area under curve (25 mg/kg) administered orally in monkey; assay type: ADME, organism-based; conditions: simiiformes, in vivo, po; method in brief: as §1
# [4] = The area under curve (100 mg/kg) administered orally in humans; assay type: ADME, organism-based; conditions: human, in vivo, po
# Method in brief: (§2)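 Healthy human volunteers given single oral doses of 100–800 mg with food. Plasma PK parameters reported as mean ± SD of four subjects per dose. Tmax reported as median.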
# [5] = The maximum plasma concentration (50 mg/kg) administered orally in rat; assay type: ADME, organism-based; set-up: dose 50 mg/kg, route oral; conditions: po; method in brief: as §1
# [6] = The area under curve (30 mg/kg) administered orally in dog; assay type: ADME, organism-based, Canis lupus familiaris; conditions: in vivo, po; method in brief: as §1
# [7] = The maximum time for retention (12.5 mg/kg) administered intravenously in marmoset; assay type: ADME, organism-based; conditions: callithrix, in vivo, iv; method in brief: as §1
# [8] = The maximum plasma concentration (200 mg/kg) administered orally in human; assay type: ADME, organism-based; set-up: route oral; conditions: po; method in brief: as §2
# [9] = Oral bioavailability (50 mg/kg) in fasted rat; assay type: ADME, organism-based; conditions: in vivo; method in brief: as §1
# [10] = Elimination rate constant of the compound(12.5 mg/kg) administered intravenously in rmonkey; assay type: ADME, organism-based; conditions: simiiformes, in vivo, iv, read-out: T1/2 el (converted); method in brief: as §1
# [11] = The maximum time for retention (100 mg) administered orally in human; conditions: in vivo, po
# [12] = The maximum plasma concentration (400 mg/kg) administered orally in human; assay type: ADME, organism-based; set-up: route oral; conditions: po; method in brief: as §2
# Homo sapiens [13] = test: The area under curve (800 mg/kg) administered orally in humans; assay type: ADME, organism-based; conditions: in vivo, po; method in brief: as §2
# [14] = The maximum time for retention (400 mg) administered orally in human; conditions: in vivo, po
# [15] = Elimination rate constant of the compound(800 mg/kg) administered orally in human; assay type: ADME, organism-based; conditions: in vivo, po; method in brief: as §2
# [16] = The area under curve (12.5 mg/kg) administered intravenously in marmoset; assay type: ADME, organism-based; conditions: callithrix, in vivo, iv; method in brief: as §1
# [17] = The maximum plasma concentration (30 mg/kg) administered orally in dog; assay type: ADME, organism-based, Canis lupus familiaris; set-up: dose 30 mg/kg, route oral; conditions: po; method in brief: as §1
# Homo sapiens [18] = test: The maximum plasma concentration (800 mg/kg) administered orally in human; assay type: ADME, organism-based; set-up: route oral; conditions: in vivo, po; method in brief: as §2
# [19] = The maximum plasma concentration (25 mg/kg) administered orally in monkey; assay type: ADME, organism-based; set-up: dose 25 mg/kg, route oral; conditions: simiiformes, po; method in brief: as §1
# [20] = The area under curve (50 mg/kg) administered orally in fasted rat; assay type: ADME, organism-based; conditions: in vivo, po; method in brief: as §1
# CCRF-CEM = test: Concentration required to inhibit against HIV strain IIIB in CEM cell; assay type: functional; conditions: Homo sapiens, read-out: ED50 (the source's name)
# [21] = Elimination rate constant of the compound(25 mg/kg) administered orally in monkey; assay type: ADME, organism-based; conditions: simiiformes, in vivo, po, read-out: T1/2 el (converted); method in brief: as §1
# [22] = The maximum time for retention (25 mg/kg) administered orally in monkey; assay type: ADME, organism-based; conditions: simiiformes, in vivo, po
# Method in brief: (§3)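 Plasma pharmacokinetics in male Sprague-Dawley rats (n = 3), beagle dogs (1 male, 1 female), female cynomolgus monkeys (2) and marmosets (1 male, 1 female). Single iv (12.5-25 mg/kg) or oral (25-50 mg/kg) dose. Vehicle was 5% dextrose for rat, dog and monkey, and propylene glycol:water (50:50) for marmoset. Venous blood was drawn predose and up to 48 h. Plasma was stored at -20 °C, extracted and assayed by HPLC-UV. Values are means.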
# [23] = The area under curve (400 mg/kg) administered orally in humans; assay type: ADME, organism-based; conditions: human, in vivo, po; method in brief: as §2
# [24] = Elimination rate constant of the compound(100 mg) administered orally in human; conditions: in vivo, po, read-out: T1/2 el (converted)
# [25] = The maximum plasma concentration (25 mg/kg) administered orally in marmoset; assay type: ADME, organism-based; set-up: dose 25 mg/kg, route oral; conditions: callithrix, po; method in brief: as §1
# Homo sapiens [26] = test: The maximum time for retention (800 mg) administered orally in human; conditions: in vivo, po
# [27] = The maximum plasma concentration (12.5 mg/kg) administered intravenously in monkey; assay type: ADME, organism-based; set-up: dose 12.5 mg/kg, route intravenous; conditions: simiiformes, iv; method in brief: as §1
# [28] = Elimination rate constant of the compound(30 mg/kg) administered orally in dog; assay type: ADME, organism-based, Canis lupus familiaris; conditions: in vivo, po, read-out: T1/2 el (converted); method in brief: as §1
# [29] = Oral bioavailability (50 mg/kg) in rat; assay type: ADME, organism-based; conditions: in vivo; method in brief: as §1
# [30] = The area under curve (15 mg/kg) administered intravenously in dog; assay type: ADME, organism-based, Canis lupus familiaris; conditions: in vivo, iv; method in brief: as §1
# [31] = The area under curve (25 mg/kg) administered orally in marmoset; assay type: ADME, organism-based; conditions: callithrix, in vivo, po; method in brief: as §1
# [32] = The maximum time for retention (50 mg/kg) administered orally in fasted rat; assay type: ADME, organism-based; conditions: in vivo, po
# Method in brief: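 Male Sprague-Dawley rats (n = 3) were fasted overnight, then given a single oral dose (25-50 mg/kg range) in 5% dextrose. Jugular, femoral or cephalic blood was sampled predose and up to 48 h. Plasma was separated at once, held at -20 °C, extracted and quantified by HPLC with UV detection. Values are the mean of three rats.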
# [33] = The maximum plasma concentration (25 mg/kg) administered intravenously in rat; assay type: ADME, organism-based; set-up: dose 25 mg/kg, route intravenous; conditions: iv; method in brief: as §1
# [34] = The maximum time for retention (25 mg/kg) administered orally in marmoset; assay type: ADME, organism-based; conditions: callithrix, in vivo, po; method in brief: as §3
# [35] = The maximum time for retention (15 mg/kg) administered intravenously in dog; assay type: ADME, organism-based, Canis lupus familiaris; conditions: in vivo, iv; method in brief: as §1
# [36] = The area under curve (12.5 mg/kg) administered intravenously in monkey; assay type: ADME, organism-based; conditions: simiiformes, in vivo, iv; method in brief: as §1
# [37] = The area under curve (50 mg/kg) administered orally in rat; assay type: ADME, organism-based; conditions: in vivo, po; method in brief: as §1
# [38] = The maximum plasma concentration (12.5 mg/kg) administered intravenously in marmoset; assay type: ADME, organism-based; set-up: dose 12.5 mg/kg, route intravenous; conditions: callithrix, iv; method in brief: as §1
# [39] = Oral bioavailability (30 mg/kg) in dog; assay type: ADME, organism-based, Canis lupus familiaris; conditions: in vivo; method in brief: as §1
# [40] = The maximum time for retention (200 mg) administered orally in human; conditions: in vivo, po
# [41] = Elimination rate constant of the compound(50 mg/kg) administered orally in fasted rat; assay type: ADME, organism-based; conditions: in vivo, po, read-out: T1/2 el (converted); method in brief: as §1
# [42] = Oral bioavailability (25 mg/kg) in marmoset; assay type: ADME, organism-based; conditions: primates, in vivo; method in brief: as §1
# [43] = Elimination rate constant of the compound(400 mg/kg) administered orally in human; assay type: ADME, organism-based; conditions: in vivo, po, read-out: T1/2 el (converted); method in brief: as §2
# [44] = Oral bioavailability (25 mg/kg) in monkey; assay type: ADME, organism-based; conditions: primates, in vivo; method in brief: as §1
# [45] = The maximum time for retention (25 mg/kg) administered intravenously in rat; assay type: ADME, organism-based; conditions: in vivo, iv; method in brief: as §3
# [46] = Elimination rate constant of the compound(25 mg/kg) administered intravenously in rat; assay type: ADME, organism-based; conditions: in vivo, iv, read-out: T1/2 el (converted); method in brief: as §1
# [47] = The maximum time for retention (30 mg/kg) administered orally in dog; assay type: ADME, organism-based, Canis lupus familiaris; conditions: in vivo, po; method in brief: as §3
# [48] = The maximum plasma concentration (50 mg/kg) administered orally in fasted rat; assay type: ADME, organism-based; set-up: dose 50 mg/kg, route oral; conditions: po; method in brief: as §1
# [49] = Elimination rate constant of the compound(12.5 mg/kg) administered intravenously in marmoset; assay type: ADME, organism-based; conditions: callithrix, in vivo, iv, read-out: T1/2 el (converted); method in brief: as §1
# [50] = The maximum plasma concentration (100 mg/kg) administered orally in human; assay type: ADME, organism-based; set-up: route oral; conditions: po; method in brief: as §2
# [51] = The maximum time for retention (12.5 mg/kg) administered intravenously in monkey; assay type: ADME, organism-based; conditions: simiiformes, in vivo, iv; method in brief: as §1
# [52] = Elimination rate constant of the compound(200 mg/kg) administered orally in human; assay type: ADME, organism-based; conditions: in vivo, po, read-out: T1/2 el (converted); method in brief: as §2
# [53] = The maximum plasma concentration (15 mg/kg) administered intravenously in dog; assay type: ADME, organism-based, Canis lupus familiaris; set-up: dose 15 mg/kg, route intravenous; conditions: iv; method in brief: as §1
# [54] = The maximum time for retention (50 mg/kg) administered orally in rat; assay type: ADME, organism-based; conditions: in vivo, po; method in brief: as §3
# [55] = The area under curve (25 mg/kg) administered intravenously in rat; assay type: ADME, organism-based; conditions: in vivo, iv; method in brief: as §1
structure (smiles),measurement,setting,value
CS(=O)(=O)O.Cc1c(O)cccc1C(=O)N[C@@H](CSc1ccccc1)[C@H](O)CN1C[C@H]2CCCC[C@H]2C[C@H]1C(=O)NC(C)(C)C [NELFINAVIR MESYLATE],half-life,[1],70.8 min
same,half-life,[2],122 min
same,AUC,[3],6290 ng·h/mL
same,AUC,[4],1250 ng·h/mL
same,Cmax,[5],1340 ng/mL
same,AUC,[6],13300 ng·h/mL
same,Tmax,[7],4.8 min
same,Cmax,[8],439 ng/mL
same,bioavailability,[9],29%
same,half-life,[10],88.2 min
same,Tmax,[11],3 h
same,Cmax,[12],1580 ng/mL
same,AUC,Homo sapiens [13],22200 ng·h/mL
same,Tmax,[14],4 h
same,T1/2 el,[15],3.37 h
same,AUC,[16],6630 ng·h/mL
same,Cmax,[17],1220 ng/mL
same,Cmax,Homo sapiens [18],3163 ng/mL
same,Cmax,[19],1590 ng/mL
same,AUC,[20],4040 ng·h/mL
same,EC50,CCRF-CEM,14 nM
same,half-life,[21],180 min
same,Tmax,[22],3 h
same,AUC,[23],7560 ng·h/mL
same,half-life,[24],103 min
same,Cmax,[25],840 ng/mL
same,T max,Homo sapiens [26],3.5 h
same,Cmax,[27],7990 ng/mL
same,half-life,[28],463 min
same,bioavailability,[29],43%
same,AUC,[30],11200 ng·h/mL
same,AUC,[31],2890 ng·h/mL
same,Tmax,[32],1.39 h
same,Cmax,[33],12700 ng/mL
same,Tmax,[34],1 h
same,Tmax,[35],4.8 min
same,AUC,[36],10400 ng·h/mL
same,AUC,[37],6090 ng·h/mL
same,Cmax,[38],5670 ng/mL
same,bioavailability,[39],35%
same,Tmax,[40],3 h
same,half-life,[41],64.2 min
same,bioavailability,[42],10%
same,half-life,[43],137 min
same,bioavailability,[44],9%
same,Tmax,[45],3.6 min
same,half-life,[46],75.6 min
same,Tmax,[47],3 h
same,Cmax,[48],1470 ng/mL
same,half-life,[49],73.8 min
same,Cmax,[50],313 ng/mL
same,Tmax,[51],4.8 min
same,half-life,[52],133 min
same,Cmax,[53],11900 ng/mL
same,Tmax,[54],2.82 h
same,AUC,[55],7010 ng·h/mL
Cc1c(O)cccc1C(=O)N[C@@H](CSc1ccc2ccccc2c1)[C@H](O)Cc1ccccc1C(=O)NC(C)(C)C,EC50,CCRF-CEM,970 nM
